{"data": "Assay results pooled from the literature", "effect on": "cell growth or viability", "note": "Protocols differ between the studies behind these lines."}
{"SMILES": "CCCCCCCCCCCCCCCCCCOc1ccc(CC(=O)OCC[N+]2(C)CCCCC2)cc1", "cell line": "NCI-H522", "method": "SRB", "concentration": "10 µM", "measurement": "inhibition", "result": "10.8%"}
{"SMILES": "CN(C)CCNC(=O)c1ccc(-c2nc3ccc4[nH]ncc4c3c3c2CCCCC3)cc1", "cell line": "EOL1", "time": "72 h", "measurement": "GI50", "result": "143 nM"}
{"SMILES": "O=C(Nc1ccc(Cl)cc1)Nc1ccc(-c2cn(Cc3ccc(Cl)cc3)nn2)cc1", "cell line": "A549", "method": "CCK-8", "concentration": "50 µM", "time": "72 h", "measurement": "viability", "result": "79.6%"}
{"SMILES": "CC(C)(C)c1cc(NC(=O)Nc2ccc(-c3cn4c(n3)sc3cc(OCCN5CCOCC5)ccc34)cc2)no1", "cell line": "EOL1", "time": "72 h", "measurement": "GI50", "result": "< 0.1 nM"}
{"SMILES": "NCC(=O)Nc1ccccc1/N=c1\\cc(-c2ccc3c(c2)OCCO3)oc2cc(F)ccc12", "cell line": "A549", "method": "CCK-8", "concentration": "1 µM", "measurement": "inhibition", "result": "-1.67%"}
{"SMILES": "COc1ccc(NC(=O)NCc2cn(Cc3ccc(Br)cc3)nn2)cc1", "cell line": "A549", "method": "CCK-8", "concentration": "50 µM", "time": "72 h", "measurement": "viability", "result": "96.4%"}
{"SMILES": "Nc1ccccc1/N=c1\\cc(-c2ccc3c(c2)OCO3)oc2ccccc12", "cell line": "A549", "method": "CCK-8", "concentration": "1 µM", "measurement": "inhibition", "result": "11.1%"}
{"SMILES": "COc1ccc(C=NNC(=O)c2nc3ccccc3s2)cc1O", "cell line": "PC-3", "method": "MTT", "concentration": "100 µM", "time": "48 h", "measurement": "cell death", "result": "25.1%"}
{"SMILES": "C[C@H](Nc1ccc2c(c1)OCCn1cc(N3C(=O)OC[C@H]3C(F)F)nc1-2)C(N)=O", "cell line": "NCI-H1048", "method": "ATP luminescence", "time": "5 days", "measurement": "EC50", "result": "0.3 nM"}
{"SMILES": "O=C(NCc1cn(Cc2ccc(Cl)cc2)nn1)Nc1ccccc1Br", "cell line": "A549", "method": "CCK-8", "concentration": "20 µM", "time": "72 h", "measurement": "viability", "result": "86.4%"}
{"SMILES": "O=C(Nc1ccccc1/N=c1\\cc(-c2ccc3c(c2)OCO3)oc2ccccc12)N1CCOCC1", "cell line": "A549", "method": "CCK-8", "concentration": "1 µM", "measurement": "inhibition", "result": "13.8%"}
{"SMILES": "CCCCCCCCCCCCCCCCCCOc1cccc(CC(=O)OCC[N+]2(C)CCCCC2)c1", "cell line": "NCI-H522", "method": "SRB", "concentration": "10 µM", "measurement": "inhibition", "result": "28.5%"}
{"SMILES": "COc1ccc2/c(=N/c3ccccc3NC(=O)CN)cc(-c3ccc4c(c3)OCCO4)oc2c1", "cell line": "A549", "method": "CCK-8", "concentration": "1 µM", "measurement": "inhibition", "result": "0.19%"}
{"SMILES": "O=C(NN=Cc1ccc(O)cc1)c1nc2ccccc2s1", "cell line": "PC-3", "method": "MTT", "concentration": "100 µM", "time": "48 h", "measurement": "cell death", "result": "39.6%"}
{"SMILES": "CN(C)CCNC(=O)c1ccc(-c2nc3ccc4[nH]ncc4c3c3c2CCCC3)c(F)c1", "cell line": "EOL1", "time": "72 h", "measurement": "GI50", "result": "42 nM"}
{"SMILES": "COc1ccc(NC(=O)Nc2cccc(-c3cn(Cc4ccc(C)cc4)nn3)c2)cc1", "cell line": "A549", "method": "CCK-8", "concentration": "50 µM", "time": "72 h", "measurement": "viability", "result": "190%"}
{"SMILES": "O=C(Nc1cccc(-c2cn(Cc3ccc(Br)cc3)nn2)c1)Nc1ccccc1Br", "cell line": "A549", "method": "CCK-8", "concentration": "20 µM", "time": "72 h", "measurement": "viability", "result": "130%"}
{"SMILES": "C=C(NC(=O)C(=C)NC(=O)c1csc(C2=N[C@@H]3c4csc(n4)[C@H]4NC(=O)c5csc(n5)[C@H]([C@](C)(O)[C@@H](C)O)NC(=O)[C@H]5CSC(=N5)/C(=C/C)NC(=O)[C@H]([C@@H](C)O)NC(=O)c5csc(n5)[C@]3(CC2)NC(=O)[C@H](C)NC(=O)C(=C)NC(=O)[C@H](C)NC(=O)[C@H]([C@@H](C)CC)N[C@@H]2C=Cc3c([C@H](C)O)cc(nc3[C@H]2O)C(=O)O[C@@H]4C)n1)C(N)=O", "cell line": "PC-3", "measurement": "EC50", "result": "54600 nM"}
{"SMILES": "Cc1nc(Nc2ncc(C(=O)Nc3c(C)cccc3Cl)s2)cc(N2CC[C@H](O)C2)n1", "cell line": "WSU-NHL", "method": "ATP luminescence", "concentration": "10 µM", "time": "72 h", "measurement": "inhibition", "result": "91%"}
{"SMILES": "O=c1[nH]cc(F)c(=O)[nH]1", "cell line": "PC-3", "method": "MTT", "concentration": "100 µM", "time": "48 h", "measurement": "cell death", "result": "10.7%"}
{"SMILES": "CN(C)CCNC(=O)c1ccc(-c2nc3ccc4[nH]ncc4c3c3c2CCCCC3)c(F)c1", "cell line": "EOL1", "time": "72 h", "measurement": "GI50", "result": "52 nM"}
{"SMILES": "COc1ccc(NC(=O)Nc2ccc(-c3cn(Cc4ccc(C)cc4)nn3)cc2)cc1", "cell line": "A549", "method": "CCK-8", "concentration": "50 µM", "time": "72 h", "measurement": "viability", "result": "76.2%"}
{"SMILES": "CCCCCCCCCCCCCCCCCCOc1ccc(CC(=O)OCC[N+](CC)(CC)CC)cc1", "cell line": "NCI-H522", "method": "SRB", "concentration": "10 µM", "measurement": "inhibition", "result": "26.6%"}
{"SMILES": "Oc1cccc(-c2nc(N3CCOCC3)c3oc4ncccc4c3n2)c1", "cell line": "A549", "method": "CCK-8", "concentration": "1 µM", "measurement": "inhibition", "result": "20.4%"}
{"SMILES": "CCCCCCCCCCCCCCCCCCOc1ccccc1CC(=O)OCC[N+]1(C)CCCC1", "cell line": "NCI-H522", "method": "SRB", "concentration": "10 µM", "measurement": "inhibition", "result": "93.2%"}
{"SMILES": "COc1ccc2/c(=N/c3ccccc3NC(=O)[C@@H](N)C(C)(C)C)cc(-c3ccc4c(c3)OCO4)oc2c1", "cell line": "A549", "method": "CCK-8", "concentration": "1 µM", "measurement": "inhibition", "result": "-3.68%"}
{"SMILES": "CCCCCCCCCCCCCCCCCCOc1ccccc1CC(=O)OCC[N+]1(C)CCOCC1", "cell line": "NCI-H522", "method": "SRB", "concentration": "10 µM", "measurement": "inhibition", "result": "60.1%"}
{"SMILES": "CN(C)CCNC(=O)c1ccc(-c2nc3ccc4[nH]ncc4c3c3c2CCCC3)cc1", "cell line": "EOL1", "time": "72 h", "measurement": "GI50", "result": "149 nM"}
{"SMILES": "COc1ccc2/c(=N/c3ccccc3NC(=O)[C@H](C)N)cc(-c3ccc4c(c3)OCCO4)oc2c1", "cell line": "A549", "method": "CCK-8", "concentration": "1 µM", "measurement": "inhibition", "result": "-2.21%"}
{"SMILES": "O=C(NCc1cn(Cc2ccc(Cl)cc2)nn1)Nc1ccc(Cl)cc1", "cell line": "A549", "method": "CCK-8", "concentration": "50 µM", "time": "72 h", "measurement": "viability", "result": "67.6%"}
{"SMILES": "CCCCCCCCCCCCCCCCCCOc1ccccc1CC(=O)OCCC[N+](C)(C)C", "cell line": "NCI-H522", "method": "SRB", "concentration": "10 µM", "measurement": "inhibition", "result": "63.7%"}
{"SMILES": "CC(C)(C)[C@H](N)C(=O)Nc1ccccc1/N=c1\\cc(-c2ccc3c(c2)OCCO3)oc2cc(F)ccc12", "cell line": "A549", "method": "CCK-8", "concentration": "1 µM", "measurement": "inhibition", "result": "-4.38%"}
{"SMILES": "CCCCCCCCCCCCCCCCCCOCC(COP(=O)([O-])OCC[N+](C)(C)C)OC (stereo not drawn)", "cell line": "NCI-H522", "method": "SRB", "concentration": "10 µM", "measurement": "inhibition", "result": "27%"}
{"SMILES": "COc1ccc(NC(=O)Nc2cccc(-c3cn(Cc4ccccc4C)nn3)c2)cc1", "cell line": "A549", "method": "CCK-8", "concentration": "20 µM", "time": "72 h", "measurement": "viability", "result": "137%"}
{"SMILES": "CCCCCCCCCCCCCCCCCCOc1ccc(CC(=O)OCC[N+](C)(C)C)cc1", "cell line": "NCI-H522", "method": "SRB", "concentration": "10 µM", "measurement": "inhibition", "result": "4.28%"}
{"SMILES": "COc1ccc(NC(=O)Nc2ccc(-c3cn(Cc4ccc(Br)cc4)nn3)cc2)cc1", "cell line": "A549", "method": "CCK-8", "concentration": "20 µM", "time": "72 h", "measurement": "viability", "result": "102%"}
